In brackets after ≈: the same amount, converted by molar mass. Activity calls are given as the source filed them. The rule behind the calls is not given here.
Experiments:
Entamoeba histolytica = test: Antiparasitic activity against Entamoeba histolytica HMI:IMSS trophozoites after 60 hrs; assay type: functional, organism-based, HM-1:IMSS
Plasmodium falciparum [1] = test: Antiparasitic activity against Plasmodium falciparum W2 infected in human erythrocytes after 72 hrs by FACS; assay type: functional, organism-based
Trypanosoma brucei = test: Antiparasitic activity against Trypanosoma brucei 427 after 48 hrs; assay type: functional, organism-based
Leishmania donovani = test: Antiparasitic activity against Leishmania donovani at <100 ug/mL; assay type: functional, organism-based
Plasmodium falciparum [2] = test: Antiparasitic activity against Plasmodium falciparum D2 infected in human erythrocytes after 72 hrs by FACS; assay type: functional, organism-based
[3] = biological target: Methionine aminopeptidase 2 (Homo sapiens) (UniProt P50579); test: Inhibition of human MetAP2 assessed as residual activity at 800 nM after 8 hrs by Met-AMC based fluorescence assay
Summary of the method: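 Human MetAP2 (80 nM) preincubated with compound at 800 nM for 8 h; remaining free enzyme activity then read by Met-AMC fluorescence and reported as residual activity.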

Plasmodium berghei = test: Antiparasitic activity against Plasmodium berghei infected Swiss Webster mice (Mus musculus) assessed as protection against parasite infection at 25 mg/kg, subcutaneously administered every 12 hrs for 4 days measured after 12 days; assay type: functional, organism-based; parameters: dose 25 mg/kg
Summary of the method: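 P. berghei-infected mice, infected on Day 1, dosed subcutaneously with 25 mg/kg every 12 h; PBS-dosed controls. Survival followed over days post infection; each data point mean of triplicates.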

[4] = Entamoeba histolytica, HM-1:IMSS, 60 h, read-out: IC50
[5] = Plasmodium falciparum, W2, 72 h, read-out: IC50
[6] = Trypanosoma brucei, 427, 48 h, read-out: IC50
[7] = Plasmodium falciparum, D2, 72 h, read-out: IC50

Chain of Methionine aminopeptidase 2 (Homo sapiens) (P50579 2-478 limits assumed): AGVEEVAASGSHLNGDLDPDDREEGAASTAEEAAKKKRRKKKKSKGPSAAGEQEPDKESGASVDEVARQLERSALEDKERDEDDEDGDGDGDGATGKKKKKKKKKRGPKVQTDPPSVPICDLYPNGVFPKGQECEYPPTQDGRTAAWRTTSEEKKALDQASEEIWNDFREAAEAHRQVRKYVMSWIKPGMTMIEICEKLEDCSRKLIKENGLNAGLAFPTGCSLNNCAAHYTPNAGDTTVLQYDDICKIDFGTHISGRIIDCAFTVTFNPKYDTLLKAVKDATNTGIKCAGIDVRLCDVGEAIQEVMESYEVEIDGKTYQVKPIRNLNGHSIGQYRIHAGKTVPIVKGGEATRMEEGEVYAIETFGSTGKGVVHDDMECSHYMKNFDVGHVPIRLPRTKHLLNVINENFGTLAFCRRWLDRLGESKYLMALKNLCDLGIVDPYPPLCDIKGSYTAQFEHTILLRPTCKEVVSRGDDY

Row | IC50 (Entamoeba histolytica; [4]) [mg/L] | IC50 (Plasmodium falciparum [1]; [5]) [mg/L] | IC50 (Trypanosoma brucei; [6]) [mg/L] | IC50 (Plasmodium falciparum [2]; [7]) [mg/L] | Activity [3] [%] | IC50 (Trypanosoma brucei; BLD = below limit of detection) | IC50 (Plasmodium falciparum [2]; BLD = below limit of detection) | IC50 (Entamoeba histolytica; BLD = below limit of detection) | IC50 (Plasmodium falciparum [1]; BLD = below limit of detection) | SMILES | Activity (Leishmania donovani) | Activity (Plasmodium berghei)
1 | 0.005 (≈ 0.0109 µM) | 0.0996 (≈ 0.217 µM) | 26 (≈ 56.7 µM) | – | – | – | – | – | – | CO[C@@H]1[C@H](OC(=O)/C=C/C=C/C=C/C=C/C(=O)O)CC[C@]2(CO2)[C@H]1[C@@]1(C)O[C@@H]1CC=C(C)C [FUMAGILLIN] | – | –
2 | 2.28 (≈ 4.47 µM) | – | 25 (≈ 49 µM) | 0.0263 (≈ 0.0516 µM) | – | – | – | – | – | CO[C@@H]1[C@H](OC(=O)N[C@@H](C(=O)NCCCN(C)C)C(C)C)CC[C@]2(CO2)[C@H]1[C@@]1(C)O[C@@H]1CC=C(C)C | inactive | –
3 | 0.0643 (≈ 0.127 µM) | – | 55 (≈ 108 µM) | 0.0288 (≈ 0.0567 µM) | – | – | – | – | – | CO[C@@H]1[C@H](OC(=O)N[C@@H](C(=O)NN2CCCCC2)C(C)C)CC[C@]2(CO2)[C@H]1[C@@]1(C)O[C@@H]1CC=C(C)C | inactive | –
4 | 0.01 (≈ 0.0244 µM) | 0.00774 (≈ 0.0189 µM) | 28 (≈ 68.2 µM) | – | 6 | – | – | – | – | CO[C@@H]1[C@H](OC(=O)NN2CCOCC2)CC[C@]2(CO2)[C@H]1[C@@]1(C)O[C@@H]1CC=C(C)C | inactive | –
5 | 0.087 (≈ 0.199 µM) | 0.0367 (≈ 0.0839 µM) | – | – | 8 | BLD | – | – | – | CO[C@@H]1[C@H](OC(=O)N2CCC(C(=O)O)CC2)CC[C@]2(CO2)[C@H]1[C@@]1(C)O[C@@H]1CC=C(C)C | inactive | –
6 | 0.01 (≈ 0.0218 µM) | 0.0205 (≈ 0.0446 µM) | 42 (≈ 91.4 µM) | – | 3 | – | – | – | – | CO[C@@H]1[C@H](OC(=O)NCc2ccc(C(=O)O)cc2)CC[C@]2(CO2)[C@H]1[C@@]1(C)O[C@@H]1CC=C(C)C | Active | –

Second part, the compound before the results:

Row | SMILES | IC50 (Entamoeba histolytica; [4]) [mg/L] | IC50 (Plasmodium falciparum [1]; [5]) [mg/L] | IC50 (Trypanosoma brucei; [6]) [mg/L] | IC50 (Plasmodium falciparum [2]; [7]) [mg/L] | Activity [3] [%] | IC50 (Trypanosoma brucei; BLD = below limit of detection) | IC50 (Plasmodium falciparum [2]; BLD = below limit of detection) | IC50 (Entamoeba histolytica; BLD = below limit of detection) | IC50 (Plasmodium falciparum [1]; BLD = below limit of detection) | Activity (Leishmania donovani) | Activity (Plasmodium berghei)
7 | CO[C@@H]1[C@H](OC(=O)N[C@@H](C(=O)NCCC2CCCN2C)C(C)C)CC[C@]2(CO2)[C@H]1[C@@]1(C)O[C@@H]1CC=C(C)C (some centres not stated) | 1.39 (≈ 2.59 µM) | – | 19 (≈ 35.5 µM) | 0.0347 (≈ 0.0648 µM) | 5 | – | – | – | – | inactive | Active
8 | CO[C@@H]1[C@H](OC(=O)N[C@H]2CN3CCC2CC3)CC[C@]2(CO2)[C@H]1[C@@]1(C)O[C@@H]1CC=C(C)C | 1.26 (≈ 2.9 µM) | 0.0394 (≈ 0.0907 µM) | – | – | – | – | – | – | – | inactive | –
9 | CO[C@@H]1[C@H](OC(=O)N[C@@H](C(=O)Nc2cccc(C(=O)O)c2)C(C)C)CC[C@]2(CO2)[C@H]1[C@@]1(C)O[C@@H]1CC=C(C)C | 0.497 (≈ 0.913 µM) | – | 14 (≈ 25.7 µM) | 0.136 (≈ 0.25 µM) | 4 | – | – | – | – | inactive | –
10 | CO[C@@H]1[C@H](OC(=O)NC(C)(C)C(=O)N2CCN(Cc3ccccc3)CC2)CC[C@]2(CO2)[C@H]1[C@@]1(C)O[C@@H]1CC=C(C)C | 2.54 (≈ 4.46 µM) | – | – | – | – | BLD | BLD | – | – | inactive | –
11 | CO[C@@H]1[C@H](OC(=O)N[C@@H](C(N)=O)C(C)C)CC[C@]2(CO2)[C@H]1[C@@]1(C)O[C@@H]1CCC(C)(C)O | – | – | – | – | 90 | BLD | – | BLD | BLD | inactive | –
12 | CO[C@@H]1[C@H](OC(=O)NC(=O)CCl)CC[C@]2(CO2)[C@H]1[C@@]1(C)O[C@@H]1CC=C(C)C [O-CHLOROACETYLCARBAMOYLFUMAGILLOL] | 0.026 (≈ 0.0647 µM) | 0.0123 (≈ 0.0306 µM) | 2.8 (≈ 6.97 µM) | – | – | – | – | – | – | – | –

From ChEMBL document CHEMBL1155352, “Antiparasitic activities of novel, orally available fumagillin analogs” (Bioorg Med Chem Lett, 2009)
